Test results taken from ChEMBL document CHEMBL4118104, “Design, Synthesis, and Evaluation of Orally Bioavailable Quinoline-Indole Derivatives as Innovative Multitarget-Directed Ligands: Promotion of Cell Proliferation in the Adult Murine Hippocampus for the Treatment of Alzheimer's Disease” (J Med Chem, 2018).

Key:
[1] = Oral bioavailability in Sprague-Dawley rat at 30 mg/kg by LC-MS/MS analysis; assay type: ADME, organism-based; settings: in vivo
Outline: (§1)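 SD rats given a single oral gavage dose of 30 mg/kg, n = 3; plasma levels by LC-MS/MS; bioavailability computed against the 5 mg/kg intravenous arm.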

[2] = Cmax in Sprague-Dawley rat at 30 mg/kg, po by LC-MS/MS analysis; assay type: ADME, organism-based; parameters: dose 30 mg/kg, route oral; settings: in vivo
Outline: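 SD rats, single oral gavage 30 mg/kg, n = 3; plasma and brain drug levels taken 1 h after dosing, measured by LC-MS/MS.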

[3] = Half life in Sprague-Dawley rat at 30 mg/kg, po by LC-MS/MS analysis; assay type: ADME, organism-based; settings: in vivo
[4] = tested on: Mus musculus; assay: Toxicity in C57BL/6 mouse assessed as effect on water intake at 677 to 2000 mg/kg, ig measured continuously during first 4 hrs, intermittently for following 24 hrs and occasionally thereafter for 14 consecutive days; assay type: organism-based; settings: in vivo, po
[5] = tested on: Mus musculus; assay: Toxicity in C57BL/6 mouse assessed as histological abnormalities of liver at 2000 mg/kg, ig after 14 consecutive days by hematoxylin/eosin dye-based microscopic analysis; assay type: organism-based; settings: in vivo, po, 336 h
Outline: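 Adult C57BL/6 mice, 12 weeks old, single intragastric doses of 0, 677, 1333 or 2000 mg/kg (n = 6 per dose, 3 male/3 female); behaviour and mortality observed over 14 days; liver, heart, lung and brain examined by HE staining at 2000 mg/kg.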

[6] = Metabolic stability in Sprague-Dawley rat liver microsomes assessed as metabolic rate constant at 100 uM up to 180 mins by HPLC-UV analysis; settings: 3 h
[7] = Half life in Sprague-Dawley rat at 5 mg/kg, iv administered as single dose by LC-MS/MS analysis; assay type: ADME, organism-based; settings: in vivo
Outline: (§2)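 SD rats given 5 mg/kg intravenously, n = 3; pharmacokinetic parameters derived from plasma concentrations.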

[8] = Initial plasma concentration in Sprague-Dawley rat at 5 mg/kg, iv administered as single dose by LC-MS/MS analysis; assay type: ADME, organism-based
[9] = tested on: Mus musculus; assay: Toxicity in C57BL/6 mouse assessed as abnormal behavior at 677 to 2000 mg/kg, ig measured continuously during first 4 hrs, intermittently for following 24 hrs and occasionally thereafter for 14 consecutive days; assay type: organism-based; settings: in vivo, po
Outline: (§3)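 Adult C57BL/6 mice, 12 weeks old, given single intragastric doses of 0, 677, 1333 or 2000 mg/kg (n = 6 per dose, 3 male and 3 female). Abnormal behaviour and deaths observed continuously for the first 4 h, intermittently over the next 24 h, then occasionally for 14 days to catch delayed effects.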

[10] = tested on: Mus musculus; assay: Induction of cell proliferation in C57BL/6 mouse hippocampal neurons in DG region assessed as BrdU-incorporation at 30 mg/kg, po administered via gavage for 7 days by immunohistochemical analysis (reference value: 2.2%); assay type: functional
Outline: (§4)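 C57BL/6 mice, 12 weeks old, n = 6, individually housed beforehand without wheels. Compound gavaged 30 mg/kg/day for 7 days with daily IP BrdU 50 mg/kg; BrdU+ cells counted by immunohistochemistry per hippocampal volume; two-way ANOVA.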

[11] = tested on: Mus musculus; assay: Toxicity in C57BL/6 mouse assessed as mortality at 677 to 2000 mg/kg, ig measured continuously during first 4 hrs, intermittently for following 24 hrs and occasionally thereafter for 14 consecutive days; assay type: organism-based; settings: in vivo, po; outline: as §3
[12] = tested on: Mus musculus; assay: Toxicity in C57BL/6 mouse assessed as macroscopic abnormalities of heart at 677 to 2000 mg/kg, ig after 14 consecutive days; assay type: organism-based; settings: in vivo, po
[13] = tested on: Mus musculus; assay: Toxicity in double APP/PS1 transgenic Alzheimer's disease mouse model assessed as carcinogenicity in intestine at 30 mg/kg/day, po for 80 days; assay type: organism-based; settings: in vivo, 1920 h
Outline: (§5)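 APP/PS1 double-transgenic mice, six months old, dosed by intragastric infusion at 30 mg/kg/day in 0.5% CMC-Na for 80 consecutive days (n = 10). Vehicle mice and wild-type C57BL/6 mice received blank 0.5% CMC-Na. Body weight tracked daily; diarrhoea, emesis-like behaviour and mortality monitored. At sacrifice, brain, subcutaneous layer, stomach, intestines, heart, lung, liver, spleen, kidneys and other organs examined for expansion or carcinogenicity.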

[14] = tested on: Mus musculus; assay: Toxicity in double APP/PS1 transgenic Alzheimer's disease mouse model assessed as emesis-like behavior at 30 mg/kg/day, po for 80 days; assay type: organism-based; settings: in vivo, 1920 h; outline: as §5
[15] = tested on: Mus musculus; assay: Toxicity in double APP/PS1 transgenic Alzheimer's disease mouse model assessed as swimming speed at 30 mg/kg/day, po for 80 days by Morris water maze test (reference value: 17.8 +/- 2.5 cm/sec); assay type: organism-based; settings: in vivo, 1920 h
[16] = Half life in Sprague-Dawley rat liver microsomes at 100 uM up to 180 mins by HPLC-UV analysis; settings: liver microsomes
[17] = tested on: Mus musculus; assay: Induction of cell proliferation in C57BL/6 mouse hippocampal neurons in CA1 region assessed as BrdU-incorporation at 30 mg/kg, po administered via gavage for 7 days by immunohistochemical analysis (reference value: 2.3%); assay type: functional; outline: as §4
[18] = tested on: Mus musculus; assay: Toxicity in double APP/PS1 transgenic Alzheimer's disease mouse model assessed as carcinogenicity in kidneys at 30 mg/kg/day, po for 80 days; assay type: organism-based; settings: in vivo, 1920 h; outline: as §5
[19] = AUC (0 to t) in Sprague-Dawley rat at 5 mg/kg, iv administered as single dose by LC-MS/MS analysis; assay type: ADME, organism-based; settings: in vivo; outline: as §2
[20] = Apparent volume of distribution in Sprague-Dawley rat at 5 mg/kg, iv administered as single dose by LC-MS/MS analysis; assay type: ADME, organism-based; settings: in vivo, read-out: Vz; outline: as §2
[21] = AUC (0 to infinity) in Sprague-Dawley rat at 30 mg/kg, po by LC-MS/MS analysis; assay type: ADME, organism-based; parameters: dose 30 mg/kg, time infinity, route oral; settings: in vivo
[22] = tested on: Mus musculus; assay: Toxicity in double APP/PS1 transgenic Alzheimer's disease mouse model assessed as increase in mortality at 30 mg/kg/day, po for 80 days; assay type: organism-based; settings: in vivo, 1920 h; outline: as §5
[23] = tested on: Mus musculus; assay: Antialzheimer activity in double APP/PS1 transgenic Alzheimer's disease mouse model assessed as reduction in amyloid beta burden at 30 mg/kg/day, po for 80 days by immunochemical staining-based analysis relative to control; assay type: functional; parameters: scale not given: the % may be the effect or the level left
Outline: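 APP/PS1 mice gavaged 30 mg/kg/day for 80 days (n = 10). Coronal sections immunostained with mOC64 anti-Aβ antibody; plaque burden is the percent area of a half coronal hemisphere.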

[24] = tested on: Mus musculus; assay: Toxicity in double APP/PS1 transgenic Alzheimer's disease mouse model assessed as carcinogenicity in lung at 30 mg/kg/day, po for 80 days; assay type: organism-based; settings: in vivo, 1920 h; outline: as §5
[25] = tested on: Mus musculus; assay: Induction of cell proliferation in C57BL/6 mouse hippocampal neurons in CA2 region assessed as BrdU-incorporation at 30 mg/kg, po administered via gavage for 7 days by immunohistochemical analysis (reference value: 2.4%); assay type: functional; outline: as §4
[26] = Clearance in Sprague-Dawley rat at 5 mg/kg, iv administered as single dose by LC-MS/MS analysis; assay type: ADME, organism-based; settings: in vivo; outline: as §2
[27] = tested on: Mus musculus; assay: Toxicity in double APP/PS1 transgenic Alzheimer's disease mouse model assessed as effect on body weight at 30 mg/kg/day, po for 80 days; assay type: organism-based; settings: in vivo, 1920 h; outline: as §5
[28] = tested on: Mus musculus; assay: Toxicity in double APP/PS1 transgenic Alzheimer's disease mouse model assessed as carcinogenicity in liver at 30 mg/kg/day, po for 80 days; assay type: organism-based; settings: in vivo, 1920 h; outline: as §5
[29] = MRT (0 to infinity) in Sprague-Dawley rat at 30 mg/kg, po by LC-MS/MS analysis; assay type: ADME, organism-based; settings: in vivo; outline: as §1

SMILES	Activity [4]	Activity [5]	K [6] [min⁻¹]	Activity [9]	Activity [10] [%]	Activity [11]	Activity [12]	Activity [13]	Activity [14]	Activity [15] [cm/s]	half-life at 3 h, 100 µM [16] [h]	Activity [17] [%]	Activity [18]	Activity [22]	Activity [23]	Activity [24]	Activity [25] [%]	Activity [27]	Activity [28]	further results
Cl.Oc1ccc2[nH]c(-c3ccc4c(Cl)cc(Cl)c(O)c4n3)cc2c1	Non-Toxic	Non-Toxic	0.00593	Non-Toxic	30.6	Non-Toxic	Non-Toxic	Non-Toxic	Non-Toxic	18.9	1.95	21.1	Non-Toxic	Non-Toxic	<=54%	Non-Toxic	24.3	Non-Toxic	Non-Toxic	bioavailability [1]: 14.1%; Cmax [2]: 1000 ng/mL; half-life [3]: 3.58 h; half-life [7]: 0.93 h; C0 [8]: 4930 ng/mL; AUC(0-t) [19]: 2110 ng·h/mL; Vd [20]: 2.49 L/kg; AUC(0-inf) [21]: 1790 ng·h/mL; clearance [26]: 39.3 mL/min/kg; MRT inf [29]: 4.88 h
Cl.Oc1c(Cl)cc(Cl)c2ccc(-c3cc4cc5c(cc4[nH]3)OCO5)nc12	Non-Toxic	Non-Toxic	0.00178	Non-Toxic	17	Non-Toxic	Non-Toxic	Non-Toxic	Non-Toxic	19	6.49	14.6	Non-Toxic	Non-Toxic	26%	Non-Toxic	16.3	Non-Toxic	Non-Toxic	–
